Experiment [1] in a line: (§1) Inhibition of Vibrio cholerae ASADH using aspartate semialdehyde and NADP+.
Experiment [2] is described as follows: Inhibition of Streptococcus pneumoniae ASADH using aspartate semialdehyde and NADP+. The method in brief: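 Recombinant enzyme, stored at -20 °C in 50 mM HEPES pH 7, 1 mM EDTA, 1 mM DTT. Reverse reaction run at room temperature in 120 mM CHES pH 8.6, 200 mM KCl, with 0.15 mM ASA, 1.5 mM NADP and 20 mM phosphate; 30 μg ml−1 enzyme starts it. NADPH formation read at 340 nm. Inhibitor serially diluted; Ki from Dixon plot of initial velocities, assuming competition with ASA.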

The nature of experiment [3]: Selectivity index, ratio of Ki for Vibrio cholerae ASADH to KI for Streptococcus pneumoniae ASADH. In a few lines:
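Recombinant S. pneumoniae and V. cholerae ASADH, stored at -20 °C in 50 mM HEPES pH 7, 1 mM EDTA, 1 mM DTT. Reverse reaction run at r.t. in 120 mM CHES pH 8.6, 200 mM KCl, with 1.5 mM NADP, 20 mM phosphate, and ASA at 0.15 mM (sp) or 0.3 mM (vc). Enzyme was 30 μg ml−1. NADPH formation was read at 340 nm. Serially diluted inhibitor gave initial velocities, and Ki came from Dixon plots assuming competition with ASA. The index is vc Ki divided by sp Ki.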

Experiment [4] has as its system Vibrio cholerae. Description: Inhibition of Vibrio cholerae ASADH up to 4 mM using aspartate semialdehyde and NADP+. The method in brief:
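Recombinant V. cholerae enzyme assayed in reverse direction at r.t. in 120 mM CHES pH 8.6 with 200 mM KCl, 0.3 mM ASA, 1.5 mM NADP and 20 mM phosphate. Reaction started with 30 μg ml−1 enzyme, and NADPH formation followed at 340 nm. Inhibitor tested at concentrations up to 4 mM.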

In experiment [5] the test system is Vibrio cholerae. As to the kind of experiment: Inhibition of Vibrio cholerae ASADH up to 2 mM using aspartate semialdehyde and NADP+. In a few lines:
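Recombinant V. cholerae enzyme assayed in reverse direction at r.t. in 120 mM CHES pH 8.6 with 200 mM KCl, 0.3 mM ASA, 1.5 mM NADP and 20 mM phosphate. Reaction started with 30 μg ml−1 enzyme, and NADPH formation followed at 340 nm. Inhibitor tested at concentrations up to 2 mM.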

Experiment [6] has as its system Vibrio cholerae. Described as §1.

Each structure is given as a SMILES string. Calls of active or inactive are those of the source. The rule behind the calls is not given here.

By Ki is commonly meant the dissociation constant of the complex between target and ligand, obtained from inhibition or displacement.

Regarding `O=C(O)CN(CCN1CCOCC1)Cc1ccc(C(=O)O)c(C(=O)O)c1`, the results for the Ki in experiment [1] (read-out: Ki) and in experiment [2] were 692 µM and 176 µM, respectively.

Take `O=C(O)CN(Cc1ccc(OC(F)(F)F)cc1)Cc1ccc(C(=O)O)c(C(=O)O)c1`: the figures for the Ki in experiment [1] (read-out: Ki) and in experiment [2] were 663 µM and 36 µM, respectively. Moreover, in experiment [3], the Ratio Ki was found to be 10.

Turning to `O=C([O-])CCN(Cc1ccc(Br)cc1)Cc1ccc(C(=O)[O-])c(C(=O)[O-])c1.[Na+].[Na+].[Na+]`, the inhibition result with Vibrio cholerae [4] is “inactive”. Also, the Ki entry is “Not Active” in experiment [1] and 3600 µM in experiment [2].

Consider `O=C(O)CN(Cc1ccc(C(=O)O)c(C(=O)O)c1)Cc1ccccc1Br`, for which the Ki in experiment [1] (read-out: Ki) was determined as 737 µM; in experiment [2], 529 µM. In experiment [3], the Ratio Ki was 10.

As for `O=CCN(CC(=O)O)Cc1ccc(C(=O)O)c(C(=O)O)c1`, the Ki was 655 µM in experiment [1] (read-out: Ki) and 276 µM in experiment [2].

Take `O=C(O)c1ccc(CN[C@@H](CO)C(=O)O)cc1C(=O)O`: the Ki in experiment [1] (read-out: Ki) is 654 µM; in experiment [2] it was 324 µM.

On to `Cc1ccc(CN(CC(=O)O)Cc2ccc(C(=O)O)c(C(=O)O)c2)cc1`, for which the Ki in experiment [1] (read-out: Ki) stood at 608 µM; in experiment [2], 63 µM. Also, the Ratio Ki in experiment [3] was 10.

Regarding `O=C(O)CN(Cc1ccc(/C=C/Cc2ccccc2)cc1)Cc1ccc(C(=O)O)c(C(=O)O)c1`, the Ki in experiment [1] (read-out: Ki) was found to be 1100 µM; in experiment [2], 476 µM. Besides, the Ratio Ki in experiment [3] is 10.

As for `O=C(O)CN(Cc1ccc(C(F)(F)F)cc1)Cc1ccc(C(=O)O)c(C(=O)O)c1`, the Ki stood at 628 µM in experiment [1] (read-out: Ki) and 24 µM in experiment [2]. Further, the Ratio Ki in experiment [3] was 10.

`O=C(O)CN(Cc1cccc(OC(F)(F)F)c1)Cc1ccc(C(=O)O)c(C(=O)O)c1`: the Ki was found to be 684 µM in experiment [1] (read-out: Ki) and 427 µM in experiment [2]. In experiment [3], the Ratio Ki turned out to be 10.

In the case of `O=C([O-])CCNCc1ccc(C(=O)[O-])c(C(=O)[O-])c1.[Na+].[Na+].[Na+]`, the inhibition result in the experiment on Vibrio cholerae [5] was “inactive”. The Ki result in experiment [1] was “Not Active”; in experiment [2] it was 2400 µM.

In the case of `Cc1ccccc1CN(CC(=O)O)Cc1ccc(C(=O)O)c(C(=O)O)c1`, the figures for the Ki in experiment [1] (read-out: Ki) and in experiment [2] were 721 µM and 524 µM, respectively. In addition, the Ratio Ki in experiment [3] is 10.

As for `NC(=O)c1ccc(CN(CC(=O)O)Cc2ccc(C(=O)O)c(C(=O)O)c2)cc1`, the figures for the Ki in experiment [1] (read-out: Ki) and in experiment [2] were 649 µM and 229 µM, respectively. Besides, in experiment [3], the Ratio Ki stood at 10.

As to `O=C(O)CN(Cc1ccc(C(=O)O)cc1)Cc1ccc(C(=O)O)c(C(=O)O)c1`, the Ki in experiment [1] (read-out: Ki) stood at 635 µM; in experiment [2], 72 µM. The Ratio Ki in experiment [3] was 10.

In the case of `C=CCN(CC(=O)O)Cc1ccc(C(=O)O)c(C(=O)O)c1`, the Ki in experiment [1] (read-out: Ki) worked out at 663 µM; in experiment [2] it was 303 µM.

For the compound `O=C(O)CN(Cc1ccc(Br)cc1)Cc1ccc(C(=O)O)c(C(=O)O)c1`, the results for the Ki in experiment [1] (read-out: Ki) and in experiment [2] were 629 µM and 57 µM, respectively. Further, the Ratio Ki in experiment [3] turned out to be 10.

Take `CN(CC(=O)O)Cc1cccc(C(=O)O)c1C(=O)O`: the inhibition result in the experiment with Vibrio cholerae [6] was “inactive”. This compound came in with a Ki in experiment [2] of 1800 µM.

For the compound `N#CCCN(CC(=O)O)Cc1ccc(C(=O)O)c(C(=O)O)c1`, the Ki in experiment [1] (read-out: Ki) worked out at 498 µM; in experiment [2], 220 µM.

As for `O=C([O-])CCN(Cc1ccc(C(F)(F)F)cc1)Cc1ccc(C(=O)[O-])c(C(=O)[O-])c1.[Na+].[Na+].[Na+]`, the inhibition result with Vibrio cholerae [4] was “inactive”. For the same compound, the values for the Ki entry in experiment [1] and in experiment [2] were “Not Active” and 3800 µM, respectively.

For `O=C(O)CN(Cc1ccc(C(=O)O)c(C(=O)O)c1)Cc1ccccc1OC(F)(F)F`, the Ki in experiment [1] (read-out: Ki) worked out at 708 µM; in experiment [2], 540 µM. For the same compound, the Ratio Ki in experiment [3] is 10.

As to `O=C(O)CN(Cc1cccc(C(F)(F)F)c1)Cc1ccc(C(=O)O)c(C(=O)O)c1`, the Ki in experiment [1] (read-out: Ki) was determined as 678 µM; in experiment [2] it was 441 µM. Further, the Ratio Ki in experiment [3] worked out at 10.

On to `Cc1cccc(CN(CC(=O)O)Cc2ccc(C(=O)O)c(C(=O)O)c2)c1`, for which the results for the inhibition constant Ki in experiment [1] (read-out: Ki) and in experiment [2] were 690 µM and 430 µM, respectively. The Ratio Ki in experiment [3] was 10.

As to `O=C(O)CN(Cc1ccc(C(=O)O)c(C(=O)O)c1)Cc1ccccc1C(F)(F)F`, the values for the Ki in experiment [1] (read-out: Ki) and in experiment [2] were 727 µM and 509 µM, respectively. The Ratio Ki in experiment [3] came out at 10.

For the compound `O=C(O)CN(Cc1ccc(OC(F)F)cc1)Cc1ccc(C(=O)O)c(C(=O)O)c1`, the values for the Ki in experiment [1] (read-out: Ki) and in experiment [2] were 698 µM and 54 µM, respectively. In experiment [3], the Ratio Ki stood at 10.

On to `C[C@H](NCc1ccc(C(=O)O)c(C(=O)O)c1)C(=O)O`, for which the results for the Ki in experiment [1] (read-out: Ki) and in experiment [2] were 609 µM and 296 µM, respectively.

Turning to `CC(C)(C)c1ccc(CN(CC(=O)O)Cc2ccc(C(=O)O)c(C(=O)O)c2)cc1`, the Ki amounted to 648 µM in experiment [1] (read-out: Ki) and 16 µM in experiment [2]. In addition, the Ratio Ki in experiment [3] was 10.

Regarding `O=C(O)CN(Cc1ccccc1)Cc1ccc(C(=O)O)c(C(=O)O)c1`, the Ki in experiment [1] (read-out: Ki) turned out to be 696 µM; in experiment [2] it was 297 µM.

Take `O=C(O)CNCc1ccc(C(=O)O)c(C(=O)O)c1`: the Ki in experiment [1] (read-out: Ki) is 528 µM; in experiment [2] it was 246 µM. For the same compound, the Ratio Ki in experiment [3] is 2.

`CN(CC(=O)O)Cc1ccc(C(=O)O)c(C(=O)O)c1`: the results for the Ki in experiment [1] (read-out: Ki) and in experiment [2] were 675 µM and 296 µM, respectively.

Turning to `O=C(O)CN(Cc1cccc(Br)c1)Cc1ccc(C(=O)O)c(C(=O)O)c1`, the Ki in experiment [1] (read-out: Ki) came out at 665 µM; in experiment [2], 442 µM. Further, the Ratio Ki in experiment [3] amounted to 10.

Values taken from ChEMBL document CHEMBL3616408, “Elaboration of a fragment library hit produces potent and selective aspartate semialdehyde dehydrogenase inhibitors” (Bioorg Med Chem, 2015).
